In the library only some 4.1% were active in any assay of this set; here they are far more common.
Tb MetRS inh: T. brucei MetRS inhibitors, primary screen, biochemical, luminescence; purified T. brucei MetRS, ATP depletion, Kinase-Glo luminescence; inhibition, % at 11.9 µM; 0.4% of 360,000 active; AID 624268, 2012;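 active means inhibition above a per-plate cutoff of the control wells' mean inhibition plus 3 SD, cut at about 5.5% in these data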;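 further: 0% = DMSO wells median and 100% = median of wells with control inhibitor compound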
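Material – parasite MetRS enzyme · Medium – HEPES-MgCl2-KCl buffer plus DTT, spermine, BSA, pyrophosphatase · Reagent – ATP, methionine and E. coli bulk tRNA substrates · Times – 15 min enzyme-compound preincubation, 2 h reaction, 10 min detection, 25 °C · Measured by – luminescence of leftover ATP · Evaluation – percent inhibition relative to median high and low control wells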
AHR activator: AHR activators, primary screen, cell-based, luminescence, luciferase reporter, human; Aryl hydrocarbon receptor (Homo sapiens), P35869; 2.5% of 320,000 active; AHR-responsive luciferase reporter cells; AID 2796, 2010; activation, % at 5 µM; in the data active means activation above about 47%;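 further: 0% = vehicle wells and 100% = reference agonist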
Target sequence (P35869 whole entry, looked up): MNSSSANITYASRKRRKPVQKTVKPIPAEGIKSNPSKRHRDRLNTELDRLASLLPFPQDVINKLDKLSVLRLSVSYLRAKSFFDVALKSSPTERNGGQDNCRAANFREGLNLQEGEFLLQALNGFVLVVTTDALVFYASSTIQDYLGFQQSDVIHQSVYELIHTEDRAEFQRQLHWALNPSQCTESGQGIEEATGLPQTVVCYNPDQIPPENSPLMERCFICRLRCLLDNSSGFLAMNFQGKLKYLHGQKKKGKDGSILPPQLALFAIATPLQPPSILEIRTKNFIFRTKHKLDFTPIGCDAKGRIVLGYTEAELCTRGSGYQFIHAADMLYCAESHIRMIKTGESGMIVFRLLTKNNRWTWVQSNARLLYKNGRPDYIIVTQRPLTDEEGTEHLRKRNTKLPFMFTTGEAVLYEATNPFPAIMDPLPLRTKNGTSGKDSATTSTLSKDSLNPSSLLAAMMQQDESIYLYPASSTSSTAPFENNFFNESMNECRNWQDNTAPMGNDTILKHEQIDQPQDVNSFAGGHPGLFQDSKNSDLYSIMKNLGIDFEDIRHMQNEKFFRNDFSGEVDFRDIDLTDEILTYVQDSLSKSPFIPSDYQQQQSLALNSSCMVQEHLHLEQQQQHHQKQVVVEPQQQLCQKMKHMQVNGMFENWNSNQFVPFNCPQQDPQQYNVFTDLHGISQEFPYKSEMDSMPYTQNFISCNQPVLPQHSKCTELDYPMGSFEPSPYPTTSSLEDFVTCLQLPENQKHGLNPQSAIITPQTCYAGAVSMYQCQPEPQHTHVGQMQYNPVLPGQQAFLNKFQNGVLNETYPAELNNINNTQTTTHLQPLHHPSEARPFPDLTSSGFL
TAG inh: inhibitors of triacylglycerol accumulation, primary screen, cell-based, uHTS, fluorescence, H9c2. H9c2 cells, Nile Red lipid (TAG) fluorescence; cells loaded with 200 µM oleic acid. inhibition, % at 12.5 µM. 0.66% of 230,000 active;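 active means pattern-corrected inhibition of lipid staining of at least 50% with the nuclear-stain viability signal not falling by more than 50%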;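 further: 0% = DMSO wells and 100% = triacsin C control wells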
SMARCA2 act: SMARCA2 (BRM) function activators, primary screen, cell-based, luminescence, high throughput; MG213 cells, MMTV-luciferase reporter, dexamethasone, overnight; AID 652017, 2013; 1% of 370,000 active; activation, % at 9.1 µM; in the data active means activation above about 7.8%;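 further: 0% = vehicle wells and 100% = reference activator wells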
Efflux pump inh: inhibitors of Candida efflux pumps in yeast, primary screen, S. cerevisiae, Nile Red, multiplex; 0.44% of 330,000 active; inhibition, % at 10 µM; AID 485275, 2010; S. cerevisiae Candida pump triplex;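 active means plate passing quality check with inhibition over a set limit, or well fluorescence over plate mean plus 4 SD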;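 further: Nile Red retained in pooled yeast measured as flow cytometry median fluorescence; 0% = buffer negative control and 100% = Enniatin B positive control; higher means more Nile Red kept so more efflux inhibition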
Numbers without * were called inactive; x = no result shown.

SMILES	Tb MetRS inh	AHR activator	TAG inh	SMARCA2 act	Efflux pump inh
COc1ccccc1CCn1cnc(-c2ccc(F)cc2)c1CC(C)C	x	x	x	-8.5	x
O=C(N/N=C\c1ccc(-c2ccccc2[N+](=O)[O-])o1)C1COc2cc3ccccc3cc2O1 (centres undefined)	10.4*	33.3	-7.0	-0.2	0.2
COc1cccc(-c2nnc3sc(-c4ccc(C)cc4)nn23)c1	x	1.4	x	x	0.1
O=C(c1ccccc1)c1c[nH]c(C(=O)NNc2cccc(Cl)n2)c1	0.3	-4.1	4.8	-5.0	0.0
CS(=O)(=O)c1ccc(C(=O)Nc2ccc(N3CCCCC3)cc2)c(Cl)c1	-0.9	-5.6	-9.1	-3.3	-0.1
COC(=O)C1CN(Cc2cn(Cc3ccc(Cl)cc3)nn2)CCS(=O)(=O)N1Cc1ccc(OC)cc1 (centres undefined)	x	x	x	-2.3	x
CC(=O)c1cccc(N=Nc2c(C)[nH]c3ccccc23)c1	0.3	63.8*	0.3	2.9	-0.1
CC(=O)c1c(C)[nH]c(C(=O)Nc2ccccc2N2CCOCC2)c1C	0.9	71.5*	92.5	-0.9	0.0
CCc1ccccc1Nc1nc(-c2cccnc2)cs1	-3.1	7.1	23.5	-0.1	0.1
CCN(CC)CCOC(=O)c1ccc(N/C=C(/C#N)c2nc(-c3ccc(OC)c(OC)c3)cs2)cc1	-0.4	5.2	61.1*	1.4	0.1
C=CC[C@H](CC(=O)N(CCO)Cc1ccccc1)C(=O)N[C@@H](COC(=O)[C@@H](CC=C)Cc1ccc(F)cc1)Cc1c[nH]c2ccccc12	-1.1	0.5	34.4	-3.2	0.2
C=CCN1C[C@H](COC(=O)c2ccc(C)c(C)c2)Oc2cccc(F)c2S1(=O)=O	x	x	x	-6.2	x
COCc1ccc(O)c2ncccc12	0.7	2.1	100.0*	1.0	0.0
COc1cc(/C=N/N(C)c2ccccc2)cc(Cl)c1O	-1.1	52.3*	-0.5	2.0	-0.1
O=C(Nc1ccc(Cl)cc1Cl)NC1CCCC1	-1.3	52.9*	-3.6	2.5	0.1
CC1C/C(=C\c2cccnc2)C(=O)/C(=C/c2cccnc2)C1 (centres undefined)	-0.3	1.5	x	-12.3	0.1
O=C(Nc1nc2ccccc2s1)c1ccc([N+](=O)[O-])o1	-0.5	1.0	x	-2.2	0.0
O=C(CSc1nnc(COc2ccccc2)n1-c1ccccc1)Nc1ccc2c(c1)OCO2	x	x	x	-1.9	x
O=C(/C=C/c1cccc([N+](=O)[O-])c1)NCc1cccnc1	0.5	63.3*	-20.3	-4.2	-0.2
CCc1noc(C)c1C(=O)Nc1nc2ccc(F)cc2s1	-0.4	52.0*	-1.6	3.5	-0.1
CCOc1ccc(NC(=O)c2cnccn2)cc1	-1.3	9.4	-5.2	6.5	0.1
CCc1c(-c2ccccc2F)ncn1CCc1ccccc1OC	x	x	x	-6.0	x
O=C(Nc1ccc(F)cc1)Nc1sccc1-c1nc2ccccc2s1	-0.3	60.5*	19.1	0.4	0.0
COc1ccc2[nH]c3c(N4CCc5ccccc5C4)ncnc3c2c1	1.5	58.4*	-1.9	-2.6	-0.2
CCN(CC)S(=O)(=O)c1ccc(Nc2ccc(-c3ccc4c(c3)OCCO4)nn2)cc1	-1.2	-2.6	x	8.6*	-0.1
SMILES	Tb MetRS inh	AHR activator	TAG inh	SMARCA2 act	Efflux pump inh
O=C(c1ccccc1)n1ccc2ccc(-c3ccc4ccn(C(=O)c5ccccc5)c4c3)cc21	x	x	x	-0.5	x
O=c1c2ccccc2nc(COc2ccccc2)n1/N=C/c1c[nH]c2ccccc12	0.4	63.0*	x	0.0	-0.2
CN1C(=O)/C(=C2\SC(N)=NC2=O)c2ccccc21	-1.3	73.4*	-0.2	-0.8	0.1
Cc1sc2nc(SCC(=O)N3CCCC3)[nH]c(=O)c2c1C	0.4	59.0*	-1.2	0.6	0.2
c1ccc(N2CCN(c3nc4ccccc4n4nnnc34)CC2)cc1	-1.4	72.6*	11.2	4.6	0.1
COc1ccc(-c2nn(-c3ccccc3)cc2/C=N/O)cc1OC	-2.1	38.2	x	-2.7	0.0
COC(=O)[C@]12C[C@H](CC(=O)NCCc3ccccc3OC)C(=O)N(Cc3ccc4c(c3)OCO4)C1=C[C@H](C(C)(C)C)O[C@@H]2C	x	x	x	-5.1	x
COc1ccc(CNC(=O)c2c(N)[nH]c(C(=O)c3ccccc3)c2-c2ccc3ccccc3c2)cc1OC	x	x	x	-1.3	x
CCCc1c(C(=O)Nc2ccc(C(F)(F)F)cc2)cnn1-c1ccccc1	-1.0	110.2*	-2.3	-0.8	-0.2
O=[N+]([O-])c1ccc(Cl)c(CN2CCN(c3ncccn3)CC2)c1	-0.8	-2.8	x	1.0	-0.1
COc1ccc(-c2csc(NC3=NCCCCC3)n2)cc1	0.4	57.5*	x	-0.3	0.0
COc1cc(/C=N\Nc2nc3ccccc3[nH]2)cc(OC)c1OC	5.2	49.5*	11.0	-9.1	-0.1
CC(=O)C1=C(C)N(Cc2ccc(Cl)cc2)C(=S)NC1c1cccc(Br)c1 (centres undefined)	x	x	x	-4.1	x
COc1ccc(-c2[nH]c(-c3ccc(SC)cc3)nc2SCC(=O)Nc2nccs2)cc1	0.5	52.4*	x	-2.4	-0.1
O=C(COc1ccccc1[N+](=O)[O-])Nc1cccnc1	0.0	-5.4	10.6	1.1	-0.2
COc1cc(NC(=S)Nc2ccccn2)c(OC)cc1Cl	-0.5	58.5*	-8.8	2.2	0.0
Cc1ccc(-c2nnn3c2nc(Cl)c2ccccc23)cc1	0.2	x	28.8	1.8	x
O=C(NC1CCCCN(Cc2ccc(Cl)cc2)C1=O)c1ccc(F)cc1 (centres undefined)	x	x	x	-3.8	x
CCCCCC(=O)Nc1nc(C)c(-c2csc(Nc3ccc(Cl)cc3)n2)s1	0.0	65.5*	x	0.6	-0.1
Clc1ccc(-c2csc(N/N=C/c3ccc4c(c3)OCO4)n2)cc1	-0.3	63.3*	17.9	-0.3	-0.2
COC(=O)C1=C(C)N(Cc2cccc(C(F)(F)F)c2)C(=NCc2ccc(C(F)(F)F)cc2)NC1c1cccc(C(F)(F)F)c1 (centres undefined)	x	x	x	-3.9	x
NC(=O)c1nsc(C(=O)N(c2ccc(F)cc2)C(C(=O)NCC2CCCO2)c2c[nH]c3ccccc23)c1N (centres undefined)	-0.4	74.1*	x	0.6	0.0
O=C(Nc1ccc(F)cc1F)Nc1csc2ccccc12	0.2	50.9*	-17.1	-2.6	0.0
CCn1c(CNc2ccc(Cl)cc2)nnc1SCc1ccc(C)cc1	-0.5	50.5*	-107.1	-2.7	0.0
O=C(CSc1nnc(-c2ccccc2)n1-c1ccc(Cl)cc1)Nc1ccc2cn[nH]c2c1	x	x	x	4.5	x
SMILES	Tb MetRS inh	AHR activator	TAG inh	SMARCA2 act	Efflux pump inh
O=C(NCCc1c[nH]c2ccccc12)OCc1cn(Cc2cc(F)cc(F)c2)nn1	x	x	x	-1.7	x
O=c1c2ccccc2c(-c2ccccc2)nn1Cc1c(Cl)cccc1Cl	0.7	0.5	x	-1.1	0.3
Oc1ccc(-c2nccc(-c3cccs3)n2)cc1	-0.8	69.8*	7.9	3.4	-0.2
CCOC(=O)[C@]12CCCCC/C=C\1N(CCc1ccc(Cl)cc1)C(=O)[C@H]2CC(=O)N1CCN(C(=O)C2CC2)CC1	x	x	x	0.8	x
c1ccc(COc2ccc(OCCN3CCCC3)cc2)cc1	-1.6	3.7	x	0.0	0.5
N#Cc1ccc(OCCCN2CCC(C(O)(C3=CCCC3)c3ccccc3)CC2)cc1 (centres undefined)	x	x	x	0.7	x
Cc1ccc(C(=O)Nc2ccc3nccnc3c2)cc1	-1.0	-13.1	-5.1	-0.1	-0.3

Compound activity deposited in PubChem by several laboratories.
